Source: ChEMBL document CHEMBL1157578, “Design, synthesis, and biological evaluation of novel water-soluble triptolide derivatives: Antineoplastic activity against imatinib-resistant CML cells bearing T315I mutant Bcr-Abl” (Bioorg Med Chem, 2010)
Calls of active or inactive are those of the source. The rule behind the calls is not given here.

Assays:
[1] = Cytotoxicity against human KBM5 cells harboring wild type Bcr-Abl after 72 hrs by MTT assay; details: KBM5, 72 h
[2] = Cytotoxicity against human KBM5 cells harboring Bcr-Abl T315I mutant after 72 hrs by MTT assay; type: functional, cell-based; details: KBM5, 72 h
[3] = Cytotoxicity against human KBM5 cells harboring wild type Bcr-Abl after 72 hrs by MTS assay; type: functional, cell-based; details: KBM5, 72 h
Summary of the method: (§1)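 KBM5 (wild-type p210 Bcr-Abl) or KBM5-T315I cells in IMDM + 10% heat-inactivated FCS. The T315I subline was kept in 1 µM imatinib, removed 2–3 days before assay. Cells incubated 72 h with increasing concentrations. Viability by MTS at 490 nm, as percent of control; IC50 from dose–response curves.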

KBM5 [4] = test: Cytotoxicity against imatinib-resistant human KBM5 cells harboring Bcr-Abl T315I mutant at 0.001 to 17 uM after 72 hrs by MTS assay; type: functional, cell-based; summary of the method: as §1
DU-145 = test: Inhibition of RNA polymerase 2 in human DU145 cells assessed as decrease in polymerase 2 phosphorylation at 50 to 100 nM after 18 hrs by Western blot analysis; type: cell-based
HeLa = test: Inhibition of RNA polymerase 2 in human HeLa cells assessed as decrease in polymerase 2 phosphorylation at 50 to 100 nM after 18 hrs by Western blot analysis; type: cell-based
[5] = Cytotoxicity against mouse 32D cells harboring wild type Bcr-Abl after 72 hrs by MTS assay; type: functional, cell-based
Summary of the method: (§2)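 32D myeloid cells stably expressing wild-type or T315I Bcr-Abl, maintained in RPMI 1640 + 10% FBS. Treated with increasing concentrations for 72 h. Viability by MTS, optical density at 490 nm.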

KBM5 [6] = test: Cytotoxicity against human KBM5 cells harboring wild type Bcr-Abl at 0.001 to 17 uM after 72 hrs by MTS assay; type: functional, cell-based; summary of the method: as §1
HCT-116 = test: Inhibition of RNA polymerase 2 in human HCT116 cells assessed as decrease in polymerase 2 phosphorylation at 50 to 100 nM after 18 hrs by Western blot analysis; type: cell-based
[7] = Downregulation of Bcr-Abl protein level in mouse 32D cells harboring Bcr-Abl T315I mutant after 18 hrs by Western blot analysis; type: functional, cell-based
Summary of the method: (§3)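 Cells exposed for 18 h at the indicated concentrations. Whole-cell lysates made in RIPA buffer with phosphatase and protease inhibitors. Western blot for Bcr-Abl (c-Abl C-19), phospho-c-Abl Y245, phospho-RNA polymerase II, PARP, and actin as loading control.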

KBM5 [8] = test: Inhibition of RNA polymerase 2 in human KBM5 cells harboring wild type Bcr-Abl assessed as decrease in polymerase 2 phosphorylation after 18 hrs by Western blot analysis; type: cell-based; summary of the method: as §3
[9] = Downregulation of Bcr-Abl mRNA level in human KBM5 cells harboring Bcr-Abl T315I mutant at 50 to 100 nM after 18 hrs by semi-quantitative RT-PCR analysis; type: functional, cell-based
Summary of the method: (§4)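 KBM5 and KBM5-T315I cells exposed to 50 or 100 nM, or control medium, for 18 h. Bcr-Abl and GAPDH mRNA measured by semi-quantitative RT-PCR; products run on 1% agarose and stained with ethidium bromide.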

[10] = Cytotoxicity against imatinib-resistant mouse 32D cells harboring Bcr-Abl T315I mutant after 72 hrs by MTS assay; type: functional, cell-based; summary of the method: as §2
[11] = Cytotoxicity against imatinib-resistant human KBM5 cells harboring Bcr-Abl T315I mutant after 72 hrs by MTS assay; type: functional, cell-based; details: KBM5, 72 h; summary of the method: as §1
[12] = Downregulation of Bcr-Abl protein level in mouse 32D cells harboring wild type Bcr-Abl after 18 hrs by Western blot analysis; type: functional, cell-based; summary of the method: as §3
MEF = test: Cytotoxicity against MEF after 72 hrs by MTS assay; type: cell-based; details: Mus musculus
Summary of the method: (§5)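 MEF and NHFB fibroblasts cultured in DMEM + 10% FCS. Exposed to increasing concentrations for 72 h. Viability by MTS reagent, optical density at 490 nm.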

[13] = Downregulation of Bcr-Abl mRNA level in human KBM5 cells harboring wild type Bcr-Abl at 50 to 100 nM after 18 hrs by semi-quantitative RT-PCR analysis; type: functional, cell-based; summary of the method: as §4
KBM5 [14] = test: Inhibition of RNA polymerase 2 in human KBM5 cells harboring Bcr-Abl T315I mutant assessed as decrease in polymerase 2 phosphorylation after 18 hrs by Western blot analysis; type: cell-based; summary of the method: as §3
KBM5 [15] = test: Induction of apoptosis in human KBM5 cells harboring wild type Bcr-Abl assessed as PARP cleavage at 50 to 100 uM after 18 hrs by Western blot analysis; type: functional, cell-based
[16] = Downregulation of Bcr-Abl protein level in human KBM5 cells harboring wild type Bcr-Abl after 18 hrs by Western blot analysis; type: functional, cell-based; summary of the method: as §3
[17] = Aqueous solubility in water; type: physicochemical; details: buffer
KBM5 [18] = test: Induction of apoptosis in human KBM5 cells harboring Bcr-Abl T315I mutant assessed as PARP cleavage at 50 to 100 uM after 18 hrs by Western blot analysis; type: functional, cell-based
[19] = Downregulation of Bcr-Abl protein level in human KBM5 cells harboring Bcr-Abl T315I mutant after 18 hrs by Western blot analysis; type: functional, cell-based; summary of the method: as §3
[20] = Cytotoxicity against NHFB after 72 hrs by MTS assay; design: species or system Homo sapiens; summary of the method: as §5
Mus musculus [21] = test: Toxicity in BALB/c nu/nu mouse xenografted with human KBM5 cells harboring Bcr-Abl T315I mutant assessed as morbidity at 0.5 mg/kg/day, ip for 2 weeks administered on day 14 after tumor implantation; type: organism-based; design: route intraperitoneal; details: in vivo, 336 h
Summary of the method: (§6)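 Male nu/nu BALB/c mice (6–8 weeks) received 3 × 10⁷ KBM5-T315I cells subcutaneously in the flank. At about 50 mm³ (day 14) they were randomized, 4 per group, to daily ip drug in normal saline or the same volume of saline for two weeks. Body weight, feeding and motor activity were monitored, along with morbidity and mortality. At the end, blood was taken for AST, ALT, LDH and complete blood count.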

Mus musculus [22] = test: Toxicity in BALB/c nu/nu mouse xenografted with human KBM5 cells harboring Bcr-Abl T315I mutant assessed as effect on feeding behavior at 0.5 mg/kg/day, ip for 2 weeks administered on day 14 after tumor implantation; type: organism-based; design: route intraperitoneal; details: in vivo, 336 h; summary of the method: as §6
KBM5 [23] = test: Antitumor activity against Bcr-Abl T315I mutant expressing human KBM5 cells xenografted in BALB/c nu/nu mouse assessed as decrease in tumor volume at 0.5 mg/kg/day, ip for 2 weeks administered on day 14 after tumor implantation; type: functional, organism-based
Summary of the method: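 KBM5-T315I cells, 3 × 10⁷, injected s.c. into the flanks of male nu/nu BALB/c mice aged 6–8 weeks. Dosing began at about 50 mm³ on day 14: 0.5 mg/kg/d i.p. in normal saline for two weeks, with saline controls and four mice per group. Calipers every other day; volume = a² × b × 0.4.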

Mus musculus [24] = test: Toxicity in BALB/c nu/nu mouse xenografted with human KBM5 cells harboring Bcr-Abl T315I mutant at 0.5 mg/kg/day, ip for 2 weeks administered on day 14 after tumor implantation by pilot dose-finding test; type: organism-based; design: route intraperitoneal; details: in vivo, 336 h
Mus musculus [25] = test: Toxicity in BALB/c nu/nu mouse xenografted with human KBM5 cells harboring Bcr-Abl T315I mutant assessed as effect on motor activity at 0.5 mg/kg/day, ip for 2 weeks administered on day 14 after tumor implantation; type: organism-based; design: route intraperitoneal; details: in vivo, 336 h; summary of the method: as §6
Mus musculus [26] = test: Toxicity in BALB/c nu/nu mouse xenografted with human KBM5 cells harboring Bcr-Abl T315I mutant assessed as increase in blood alanine aminotransferase level at 0.5 mg/kg/day, ip for 2 weeks administered on day 14 after tumor implantation; type: organism-based; design: route intraperitoneal; details: in vivo, 336 h; summary of the method: as §6
Mus musculus [27] = test: Toxicity in BALB/c nu/nu mouse xenografted with human KBM5 cells harboring Bcr-Abl T315I mutant assessed as change in body weight at 0.5 mg/kg/day, ip for 2 weeks administered on day 14 after tumor implantation; type: organism-based; design: route intraperitoneal; details: in vivo, 336 h; summary of the method: as §6
Mus musculus [28] = test: Toxicity in BALB/c nu/nu mouse xenografted with human KBM5 cells harboring Bcr-Abl T315I mutant assessed as mortality at 0.5 mg/kg/day, ip for 2 weeks administered on day 14 after tumor implantation; type: organism-based; design: route intraperitoneal; details: in vivo, 336 h; summary of the method: as §6
Mus musculus [29] = test: Toxicity in BALB/c nu/nu mouse xenografted with human KBM5 cells harboring Bcr-Abl T315I mutant assessed as increase in blood aspartate aminotransferase level at 0.5 mg/kg/day, ip for 2 weeks administered on day 14 after tumor implantation; type: organism-based; design: route intraperitoneal; details: in vivo, 336 h; summary of the method: as §6
Mus musculus [30] = test: Toxicity in BALB/c nu/nu mouse xenografted with human KBM5 cells harboring Bcr-Abl T315I mutant assessed as occurrence of myelosuppression at 0.5 mg/kg/day, ip for 2 weeks administered on day 14 after tumor implantation; type: organism-based; design: route intraperitoneal; details: in vivo, 336 h; summary of the method: as §6

Row | Structure (SMILES) | IC50 [3] [nM] | Activity (KBM5 [4]) | inhibition (DU-145) | inhibition (HeLa) | IC50 [5] [nM] | Activity (KBM5 [6]) | inhibition (HCT-116) | Activity [7] | inhibition (KBM5 [8]) | Activity [9] | IC50 [10] [nM] | IC50 [11] [nM] | Activity [12] | IC50 (MEF) [nM] | Activity [13] | inhibition (KBM5 [14]) | Activity (KBM5 [15]) | Activity [16] | Activity (KBM5 [18]) | Activity [19] | further results
1 | Cc1ccc(NC(=O)c2ccc(CN3CCN(C)CC3)cc2)cc1Nc1nccc(-c2cccnc2)n1 [IMATINIB] | – | – | – | – | – | – | – | – | – | – | – | – | – | – | – | – | – | – | – | – | IC50 [1]: 280 nM; IC50 [2]: 5400 nM
2 | CC(C)[C@]12O[C@H]1[C@@H]1O[C@@]13[C@H]1CCC4=C(COC4=O)[C@@H]1C[C@@H]1O[C@@]13[C@@H]2OC(=O)CNCCO | 18.2 | Active | Active | Active | 61 | Active | Active | Dose-dependent effect | Dose-dependent effect | Active | 74 | 19.7 | Dose-dependent effect | 10400 | Active | Dose-dependent effect | Active | Dose-dependent effect | Active | Dose-dependent effect | solubility [17]: Soluble; IC50 [20]: 10000 nM
3 | CC(C)[C@]12O[C@H]1[C@@H]1O[C@@]13[C@H]1CCC4=C(COC4=O)[C@@H]1C[C@@H]1O[C@@]13[C@@H]2OC(=O)CN1CCOCC1 | 52.5 | Active | Active | Active | 70 | Active | Active | Dose-dependent effect | Dose-dependent effect | Active | 80 | 20.7 | Dose-dependent effect | 11500 | Active | Dose-dependent effect | Active | Dose-dependent effect | Active | Dose-dependent effect | Activity (Mus musculus [21]): Non-toxic; Activity (Mus musculus [22]): Non-toxic; Activity (KBM5 [23]): Active; Activity (Mus musculus [24]): Non-toxic; Activity (Mus musculus [25]): Non-toxic; Activity (Mus musculus [26]): Non-toxic; Activity (Mus musculus [27]): Non-toxic; Activity (Mus musculus [28]): Non-toxic; Activity (Mus musculus [29]): Non-toxic; Activity (Mus musculus [30]): Non-toxic; IC50 [20]: 10400 nM
